From ChEMBL document CHEMBL1156525, “A small-molecule therapeutic lead for Huntington's disease: preclinical pharmacology and efficacy of C2-8 in the R6/2 transgenic mouse” (Proc Natl Acad Sci U S A, 2007)
Activity calls are given as the source filed them. No cut-off for these calls is given here.

Columns and labels:
[1] = Half life in po dosed mouse brain; assay type: ADME, organism-based
Method in brief: (§1)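 Wild-type mice given single oral doses of 5, 10, 25 or 50 mg/kg. Plasma and brain sampled at 1, 4 and 8 h after dosing, and also at 16 and 24 h. Drug measured by HPLC/MS. n = 5; SD. Half-lives derived from the concentration–time course.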

Mus musculus [2] = assay: Toxicity in R6/2 mouse assessed as effect on body weight at 100 mg/kg/12 hrs for 4 weeks; assay type: organism-based; details: in vivo
Method in brief: (§2)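 Chronic tolerability study in adult female R6/2 mice (back-crossed onto C57BL/6 × CBA F1), n = 10 per group. Oral gavage twice daily at 50, 100 or 200 mg/kg/12 h for 4 weeks, given as a suspension made fresh daily. Body weight was recorded weekly at the same time of day.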

Mus musculus [3] = assay: Reduction of decrease in motor dysfunction in R6/2 mouse assessed as improvement in wire-hang endurance at 100 mg/kg/12 hrs after 12.5 weeks; assay type: functional, organism-based
Method in brief: (§3)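 Female R6/2 mice dosed by oral gavage at 0, 100 or 200 mg/kg/12 h from 24 days of age. Wire-hang endurance tested at 9.5 and 12.5 weeks: mouse placed on horizontal wire mesh, mesh gently inverted, and time hanging recorded. Three trials per day on three consecutive days, averaged. n = 15; geometric mean ± 95% CI; mixed-model analysis.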

PC-12 = assay: Inhibition of polyQ aggregation in rat PC12 cells; assay type: functional, cell-based
Mus musculus [4] = assay: Toxicity in R6/2 mouse assessed as survival at 200 mg/kg/12 hrs for 4 weeks; assay type: organism-based; details: in vivo
[5] = biological target: Sodium-dependent dopamine transporter (Homo sapiens, UniProt Q01959); assay: Inhibition of DAT
Method in brief: (§4)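 Screened against a panel of 60 receptors, ion channels and transporters expressed in mammalian brain. Receptor-binding profile reported as IC50.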

[6] = Inhibition of opioid receptor; method in brief: as §4
Mus musculus [7] = organism: Mus musculus; assay: Reduction of decrease in motor dysfunction in R6/2 mouse assessed as improvement in wire-hang endurance after 9.5 weeks; assay type: organism-based; details: in vivo, 1596 h; method in brief: as §3
Brain = assay: Drug concentration in mouse brain at 10 mg/kg, po after 16 hrs; assay type: ADME, organism-based; design: dose 10 mg/kg, route oral; details: in vivo; method in brief: as §1
Mus musculus [8] = assay: Toxicity in R6/2 mouse assessed as survival at 100 mg/kg/12 hrs for 4 weeks; assay type: organism-based; details: in vivo
Mus musculus [9] = organism: Mus musculus; assay: Reduction of decrease in motor dysfunction in R6/2 mouse assessed as increase in latency to fall at 8 weeks of age by rotarod test; assay type: functional; design: scale not given: the % may be the effect or the level left
Method in brief: (§5)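 R6/2 mice dosed orally at 0, 100 or 200 mg/kg/12 h from 24 days of age until death. Rotarod latency to fall tested at 5, 8 and 11 weeks of age. n = 15; geometric mean ± 95% CI; mixed-model analysis.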

Mus musculus [10] = organism: Mus musculus; assay: Reduction of decrease in motor dysfunction in R6/2 mouse assessed as increase in latency to fall at 11 weeks of age by rotarod test; assay type: functional; design: scale not given: the % may be the effect or the level left; method in brief: as §5
Mus musculus [11] = assay: Decrease in neuronal atrophy in R6/2 mouse assessed as striatal neuronal cell body volume at 200 mg/kg relative to control; assay type: functional; design: scale not given: the % may be the effect or the level left
Method in brief: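 Female R6/2 mice given oral gavage twice daily from 3 weeks of age until death or kill. Perfused at 90 days with 2% paraformaldehyde. Every eighth 50 μm thionin-stained section used; striatal neuronal cell body volume estimated stereologically by the nucleator method. n = 10; mean ± SEM; ANOVA versus placebo-treated R6/2 mice.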

Mus musculus [12] = assay: Decrease in striatal nuclear aggregate volume in R6/2 mouse at 200 mg/kg by nucleator method; assay type: functional; design: scale not given: the % may be the effect or the level left
Method in brief: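 R6/2 mice dosed orally twice daily from 3 weeks of age, perfusion-fixed at 90 days. Floating forebrain sections at the anterior commissure crossing were stained with EM48 (1:2,000) for 2 days, then biotinylated secondary antibody and ABC development. Intranuclear aggregate volume in the striatum measured by the nucleator method. Compared with vehicle-treated R6/2 mice.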

Mus musculus [13] = assay: Toxicity in R6/2 mouse assessed as body weight at 200 mg/kg/12 hrs for 4 weeks; assay type: organism-based; details: in vivo; method in brief: as §2
Adenosine receptor A3 = biological target: T1, Adenosine receptor A3 (Homo sapiens, UniProt P0DMS8); assay: Inhibition of adenosine A3 receptor; method in brief: as §4
T1 sequence (P0DMS8 whole entry): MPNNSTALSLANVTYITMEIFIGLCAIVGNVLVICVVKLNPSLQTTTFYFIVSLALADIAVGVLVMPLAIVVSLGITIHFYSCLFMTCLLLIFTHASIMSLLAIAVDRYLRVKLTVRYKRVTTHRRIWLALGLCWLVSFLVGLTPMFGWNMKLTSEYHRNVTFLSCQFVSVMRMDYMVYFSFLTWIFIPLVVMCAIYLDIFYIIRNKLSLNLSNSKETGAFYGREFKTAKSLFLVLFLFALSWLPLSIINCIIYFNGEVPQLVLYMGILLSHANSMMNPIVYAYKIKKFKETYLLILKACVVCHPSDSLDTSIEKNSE

Mus musculus [14] = assay: Toxicity in R6/2 mouse assessed as effect on body weight at 50 mg/kg/12 hrs for 4 weeks; assay type: organism-based; details: in vivo
Method in brief: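 Chronic tolerability study in adult R6/2 mice, n = 10 per group, dosed with 50, 100 or 200 mg/kg/12 h for 4 weeks by oral gavage. Body weight recorded weekly at the same time of day.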

[15] = Drug level in mouse cerebral cortex at 50 mg/kg, po administered for 5 days after 5 hrs; assay type: ADME, organism-based; design: dose 50 mg/kg, route oral; details: read-out: Drug uptake
Method in brief: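 Wild-type mice (n = 5) given 50 mg/kg by oral gavage as a suspension for 5 days. Killed 5 h after the last dose. Cortex (20–30 mg) sonicated in acetonitrile/0.4% acetic acid at −10°C, centrifuged, and the supernatant dried and reconstituted in mobile phase. Analysed by LC electrochemical array against a 0.8 μg/ml standard.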

[16] = Plasma half life in po dosed mouse; assay type: ADME, organism-based; method in brief: as §1
Plasma = assay: Drug concentration in mouse plasma at 25 mg/kg, po after 24 hrs; assay type: ADME, organism-based; design: dose 25 mg/kg, route oral; details: in vivo; method in brief: as §1
[17] = Lipophilicity, log P of the compound; assay type: physicochemical; details: octanol/water

Chain of Sodium-dependent dopamine transporter (Q01959 whole entry): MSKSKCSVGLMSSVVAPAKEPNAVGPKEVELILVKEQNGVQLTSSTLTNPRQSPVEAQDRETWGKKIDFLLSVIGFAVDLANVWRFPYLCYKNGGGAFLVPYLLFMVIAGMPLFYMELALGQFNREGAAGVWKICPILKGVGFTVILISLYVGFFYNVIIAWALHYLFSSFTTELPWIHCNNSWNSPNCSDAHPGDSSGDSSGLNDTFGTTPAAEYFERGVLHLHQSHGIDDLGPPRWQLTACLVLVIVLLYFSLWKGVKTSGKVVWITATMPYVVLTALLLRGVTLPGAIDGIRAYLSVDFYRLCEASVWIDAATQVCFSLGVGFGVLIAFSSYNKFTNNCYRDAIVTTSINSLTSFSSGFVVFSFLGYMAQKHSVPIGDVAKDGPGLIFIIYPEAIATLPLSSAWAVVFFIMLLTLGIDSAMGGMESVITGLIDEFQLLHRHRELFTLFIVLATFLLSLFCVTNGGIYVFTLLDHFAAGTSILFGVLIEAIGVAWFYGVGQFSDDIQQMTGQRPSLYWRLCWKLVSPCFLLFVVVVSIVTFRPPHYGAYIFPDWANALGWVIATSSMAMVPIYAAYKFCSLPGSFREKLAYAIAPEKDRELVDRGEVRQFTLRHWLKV

SMILES: O=C(Nc1ccc(Br)cc1)c1cccc(S(=O)(=O)Nc2ccc(Br)cc2)c1
- half-life [1]: 1.6 h
- Activity (Mus musculus [2]): Non-toxic
- Activity (Mus musculus [3]): Active
- IC50 (PC-12): 0.05 µM
- Activity (Mus musculus [4]): Non-toxic
- IC50 [5]: 1.7 µM
- IC50 [6]: 2.79 µM
- Activity (Mus musculus [7]): Active
- Drug uptake (Brain): < 15 pmol/g
- Activity (Mus musculus [8]): Non-toxic
- Activity (Mus musculus [9]): 37%
- Activity (Mus musculus [10]): 43%
- Activity (Mus musculus [11]): 20%
- Activity (Mus musculus [12]): 35%
- Activity (Mus musculus [13]): Non-toxic
- IC50 (Adenosine receptor A3): 5.76 µM
- Activity (Mus musculus [14]): Non-toxic
- concentration at 5 h [15]: 25 µM
- half-life [16]: 1.5 h
- Cp (Plasma): < 3 pmol/g
- logP [17]: 5.2
